The whole screen tested about 330,000 compounds, of which about 55 (0.02%) were called active. Many of the other results were omitted from the sample, so actives are more common in it than they were. Unmarked numbers belong to inactive results.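 The calls were made as follows: active = highest replicate inhibition of at least 40%; inactive = the rest.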

This test deals with Golgi-associated PDZ and coiled-coil motif-containing protein (Homo sapiens) (UniProt Q9HD26). Nature of the test: CAL PDZ peptide-binding inhibitors, primary screen, biochemical, fluorescence polarization, Cer-tagged CAL PDZ, HTS (AID 504414).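 Also: plate controls were DMSO neutral control wells for no effect and unlabeled competitor peptide control wells for full effect.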 The settings on record: purified CAL PDZ, TMR-peptide fluorescence polarization, 1 h; at 20 µM; stronger effect = higher value. A digest of the protocol: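 Test system: purified CerCALP PDZ construct; Compound dosing: one concentration, 20 µM compound; Also added: TMR-labelled reporter peptide T*-PRC34 bound in PDZ groove; Read-out: inhibition from polarization loss; Controls: unlabelled peptide and DMSO controls; Signal: FP readout, S and P plane fluorescence; Incubation: 1 h at RT.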
A general note: Polarisation of emitted light reports the rotation of a fluorescent probe.
Broadly, the inhibition is the change of the read-out against control, counted positive when it falls. For `CCn1nc(C(=O)Nc2ccc(N3CCOCC3)cc2)c2ccccc2c1=O`, the inhibition is -1.35%.

For the compound `COc1ccccc1C(=O)Nc1ccc(OCC(=O)N2CCCCC2)cc1`, the inhibition is -1.71%.

For `CCN(CC)c1ccc(NC(=O)CCc2nnc3ccc(N4CCCCC4)nn23)c(C)c1`, the inhibition was 0.659%.

`CC(=O)c1ccc(NC(=O)C(C)OC(=O)c2ccc(NS(=O)(=O)c3ccc4[nH]c(=O)[nH]c4c3)cc2)cc1` (stereo unspecified): the inhibition is 1.56%.

In the case of `C=CCOc1c2ccc(C(=O)N(CC)c3ccc(OC)cc3)cc2nn1C`, the inhibition was -0.978%.

Take `O=C(COc1coc(CN2CCN(c3ccccc3)CC2)cc1=O)N1CCc2ccccc21`: the inhibition is -0.986%.

For the compound `COc1ccccc1C(=O)COC(=O)CNS(=O)(=O)c1ccc(NC(C)=O)cc1`, the inhibition is -3.17%.

In the case of `Cc1ccc(S(=O)(=O)N2CCN(C)CC2)cc1C(=O)NC1CCCCC1`, the inhibition is -0.886%.

For the compound `Cc1cc(-c2csc(N)n2)c(C)n1-c1ccccc1`, the inhibition was -2.46%.

In the case of `CSCCNC(=O)c1ccc2nc(Cc3ccccc3F)oc2c1`, the inhibition was 0.068%.

For the compound `COc1cc(C2C(C(=O)c3sc(C)nc3C)=C(O)C(=O)N2CCN(C)C)cc(OC)c1OC` (stereo unspecified), the inhibition is 0.746%.

With `CCOc1ncccc1C(=O)N(CC)CC(=O)Nc1ccc(NC(C)=O)cc1`, the inhibition is -1.13%.

For the compound `COc1ccc(-c2c(C)nn3c(N4CCC(C(=O)N5CCCCC5)CC4)cc(C)nc23)cc1OC`, the inhibition was 0.851%.

Consider `CCOc1cc(/C=N/NC(=O)c2ccc(CSc3nncn3C)cc2)ccc1OCC(=O)N1CCOCC1`, for which the inhibition is -3.73%.

As to `Cc1sc2ncn(CC(=O)NCCN(C)C)c(=O)c2c1S(=O)(=O)N1CCC(C)CC1`, the inhibition was -1.98%.

Take `COC(=O)c1cc(NC2c3ccccc3C(=O)N2c2ccc(Cl)cn2)cc(C(=O)OC)c1` (stereo unspecified): the inhibition was 1.56%.

In the case of `CN(C)c1ccc(CNC2C3CC4CC(C3)CC2C4)cc1` (stereo unspecified), the inhibition was -1.31%.

For the compound `COc1ccccc1N1CCN(CC(=O)NCCc2ccc(S(N)(=O)=O)cc2)CC1`, the inhibition was 1.11%.

Regarding `CCOC(=O)C1Cn2c(nc3c(c2=O)C(C)(CC)Cc2ccccc2-3)S1` (stereo unspecified), the inhibition is -2.98%.

Consider `COc1ccccc1N(CC(=O)NC1CCCC1)C(=O)C1(C)CC(=O)N=C2C=CC(C)=CN21` (stereo unspecified), for which the inhibition was -1%.

For the compound `COc1ccccc1NC(=S)N1CCN(C(c2ccccc2)c2ccccc2)CC1`, the inhibition is 0.312%.

As to `CC(C)(C)C(=O)Nc1ccc(-c2cn3cccnc3n2)cc1`, the inhibition is -1.11%.

As to `Cc1c[n+]([O-])ccc1[N+](=O)[O-]`, the inhibition was 0.378%.

`CC(C)CCN1CCN=C1N(C)C`: the inhibition is -2.49%.

Turning to `FC(F)(F)c1cc(C(F)(F)F)c2ccc(N3CCN(c4ccccc4)CC3)nc2n1`, the inhibition was -0.0994%.

For the compound `CC(=O)c1nc(N2C(=O)C3CC=C(C)CC3C2=O)sc1C` (stereo unspecified), the inhibition is -0.266%.

Turning to `C[C@@H]1C(c2ccc(F)cc2)=NN(c2ccc(Br)cc2)[C@H]1C(=O)N1CCOC1=O`, the inhibition was -0.314%.

Take `CCCCn1c(N)c(N(CCOC)C(=O)c2oc3ccc(OC)cc3c2C)c(=O)[nH]c1=O`: the inhibition is -1.98%.

On to `Cc1ccccc1/[N+]([O-])=C/c1ccncc1`, for which the inhibition is -1.06%.

With `CCCOP(=O)(c1ccc(N(C)C)cc1)C(O)c1cc(OC)c(OC)c(OC)c1` (stereo unspecified), the inhibition is -2.28%.

With `CSc1ccc(Cl)c(C(=O)OCC(=O)N2CC(C)OC(C)C2)c1` (stereo unspecified), the inhibition was 1.25%.

Take `CCN(C(=O)Cc1nc(N)n[nH]1)C1(C(=O)Nc2ccccc2)CCCCC1`: the inhibition is -0.615%.

As to `Nn1c(SCc2ccccc2)nnc1C1CCCCC1`, the inhibition is -0.356%.

Take `CCOCCCN(C)C1CCN(C(=O)c2oc3ccccc3c2NC(=O)Cc2cccc([N+](=O)[O-])c2)CC1`: the inhibition is -0.742%.

On to `O=C(OCC(=O)N1CCCCCC1)c1ccc(Br)c(S(=O)(=O)N2CCOCC2)c1`, for which the inhibition was 0.404%.

For the compound `CCCCN(C)c1ccc([N+](=O)[O-])cc1`, the inhibition is -3.03%.

Take `Cc1ccn2c(c1)nc(=O)c1cc(S(=O)(=O)N3CCC(C)CC3)ccc12`: the inhibition was -0.295%.

As to `COC(=O)[C@H]1Cc2cnoc2C[C@]1(C)C(=O)O`, the inhibition is -1.94%.

For `CCCCC(CC)CNCc1cccn1CCN1CCOCC1` (stereo unspecified), the inhibition was 0.235%.

On to `COc1cc(NC(=O)c2cccs2)ccc1NC(=O)c1ccccc1Cl`, for which the inhibition was 52% (active).

With `COc1ccccc1N(CC(=O)Nc1c(C)n(C)n(-c2ccccc2)c1=O)S(=O)(=O)c1ccccc1`, the inhibition was 0.495%.

With `COc1cc(NC(=O)c2ccc3c(c2)OCO3)ccc1NC(=O)c1cccs1`, the inhibition is -2.17%.

With `COc1ccccc1C1C(C(N)=O)=C(C)Nc2nc(CCCO)nn21` (stereo unspecified), the inhibition was -0.498%.

On to `CN(C)S(=O)(=O)c1ccc(N2CCCC2)c(C(=O)Nc2ccc(Br)cc2F)c1`, for which the inhibition is 0.123%.

With `NC1=NC(=O)C(Cc2cccc(Cl)c2Cl)S1` (stereo unspecified), the inhibition is 1.03%.

As for `COc1ccc(CCNC(=O)c2nnc(CS(=O)(=O)c3ccccc3)o2)cc1OC`, the inhibition was 1.25%.

In the case of `COc1ccc(-c2cc(C(=O)N(C)CC(=O)Nc3ccccc3Cl)c3ccccc3n2)cc1OC`, the inhibition is -0.623%.

On to `CCOc1ccc2sc(NS(=O)(=O)c3ccc(N)cc3)nc2c1`, for which the inhibition is -2.52%.

With `CCN(C(=O)COC(=O)/C=C/c1nc2ccccc2s1)C1CCS(=O)(=O)C1` (stereo unspecified), the inhibition was 0.0609%.

In the case of `Cn1cc(CCC(=O)N2CCCC(C(=O)c3ccc(C(C)(C)C)cc3)C2)cn1` (stereo unspecified), the inhibition was -1.53%.

With `CCCCCC(=O)Nc1ccc(-c2cn3cccnc3n2)cc1`, the inhibition is 177% (active).

Consider `O=S(=O)(c1ccc(Cl)cc1)N1CCCN(c2ccc(C(F)(F)F)cn2)CC1`, for which the inhibition was -1.87%.

On to `COc1ccc2c(c1)c(=Cc1ccc(N(C)C)cc1)c1cc(-c3ccccc3)[n+](C)n12`, for which the inhibition was 32%.

`COC(=O)c1sc(C(F)(F)F)c(-c2ccccc2)c1S(=O)(=O)N(C)C`: the inhibition was -1.85%.

For `CC1CCCN(S(=O)(=O)c2ccc(-c3ccc(=O)[nH]n3)o2)C1` (stereo unspecified), the inhibition was -2.4%.

Regarding `CCOc1cc(CNCCN(C)C)c(Cl)cc1OCC(=O)NCCc1ccccc1`, the inhibition was -2.91%.

In the case of `COCCN(C(=S)Nc1ccccc1OC)C1CCN(C(C)C)CC1`, the inhibition was 61.8% (active).

On to `O=C(Nc1ccc(C2CC2(Cl)Cl)cc1)c1cccc([N+](=O)[O-])c1` (stereo unspecified), for which the inhibition is 8.41%.

`CC(C)(C)C(=O)N(Cc1ccccc1)c1ccccn1`: the inhibition is 0.0459%.

As for `O=C(Nc1ccc2c(c1)nc1n2CCCCC1)c1cc(S(=O)(=O)N2CCOCC2)ccc1Cl`, the inhibition was -2.81%.

Take `COc1cc2c(cc1OC)C1C(=O)c3cc(OS(C)(=O)=O)c(OC)cc3C1N(C)C2=O` (stereo unspecified): the inhibition was -0.086%.
